# High-throughput results: PubChem, several laboratories
# AP complement – alternative pathway complement inhibition, orthogonal assay | inhibition, % at 5 µM | 0.08% of 62,000 active | Human serum alternative complement pathway, LPS-coated ELISA, C3 deposition; tested in compound mixtures | AID 1235;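 active = inhibition above 30% in each of the two pooled mixtures holding the compound, so the lower value exceeds 30%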;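 note: 0% = serum in Mg-EGTA without compound and 100% = EDTA serum blank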
#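 Test system: human serum complement alternative pathway, C3 deposition onto LPS / Medium: Mg2+-EGTA GVB++ buffer containing human serum at 1:15 dilution / Probe or stimulus: Plate-bound LPS / Times: 1 h at 37 °C / Signal: ELISA with HRP anti-human C3 antibody, TMB substrate, absorbance 450 nm / Measure: percent inhibition / Repeats: two pool placements per compound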
# HEK293 NFkB inh – inhibitors of the PMA/ionomycin-induced NF-kB reporter in HEK293 cells. inhibition, % at 3 µM. HEK-293 NF-kB luciferase reporter, luminescence. 0.21% of 62,000 active;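 active = inhibition above the mean of all tested compounds plus 3 SD, cut at about 40% in these data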;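 note: 0% = stimulated DMSO wells and 100% = 10 µM reference inhibitor 5653914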
#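 Timing: 1 h pretreatment, 16 h stimulation, 37 °C; system: HEK-293 cells with stable firefly luciferase reporter driven by four HIV NF-kB elements; doses: 3 µM once, 0.30% DMSO; measured by: luciferase luminescence; control set: DMSO and 10 µM reference inhibitor; repeats: single test; reagent: PMA plus ionomycin mix as NF-kB-activating stimulus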
# hDAT+cocaine – changed human dopamine transporter uptake under cocaine IC80. Q01959. 1.3% of 110,000 active. B-score at 10 µM. LLC-PK1 hDAT cells, [14C]-dopamine uptake with cocaine IC80; actives deviate in either direction;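 active = Z score or B-score, a plate-position-corrected score, falls beyond the plate's 99.7% confidence bounds, in either direction; inactive = both scores lie inside the 99.7% bounds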;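 note: scored against the spread of the other compound wells on the same plate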
# Ec RNAP inh – inhibitors of Escherichia coli RNA polymerase; E. coli RNA polymerase, fluorescence transcription assay; inhibition, %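 (tested at 10 µM)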; AID 559; 0.2% of 62,000 active; in the data active = inhibition above about 20%;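 note: 0% = enzyme without compound and 100% = no enzyme blank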
# Target sequence (P0A8V2 whole entry, looked up): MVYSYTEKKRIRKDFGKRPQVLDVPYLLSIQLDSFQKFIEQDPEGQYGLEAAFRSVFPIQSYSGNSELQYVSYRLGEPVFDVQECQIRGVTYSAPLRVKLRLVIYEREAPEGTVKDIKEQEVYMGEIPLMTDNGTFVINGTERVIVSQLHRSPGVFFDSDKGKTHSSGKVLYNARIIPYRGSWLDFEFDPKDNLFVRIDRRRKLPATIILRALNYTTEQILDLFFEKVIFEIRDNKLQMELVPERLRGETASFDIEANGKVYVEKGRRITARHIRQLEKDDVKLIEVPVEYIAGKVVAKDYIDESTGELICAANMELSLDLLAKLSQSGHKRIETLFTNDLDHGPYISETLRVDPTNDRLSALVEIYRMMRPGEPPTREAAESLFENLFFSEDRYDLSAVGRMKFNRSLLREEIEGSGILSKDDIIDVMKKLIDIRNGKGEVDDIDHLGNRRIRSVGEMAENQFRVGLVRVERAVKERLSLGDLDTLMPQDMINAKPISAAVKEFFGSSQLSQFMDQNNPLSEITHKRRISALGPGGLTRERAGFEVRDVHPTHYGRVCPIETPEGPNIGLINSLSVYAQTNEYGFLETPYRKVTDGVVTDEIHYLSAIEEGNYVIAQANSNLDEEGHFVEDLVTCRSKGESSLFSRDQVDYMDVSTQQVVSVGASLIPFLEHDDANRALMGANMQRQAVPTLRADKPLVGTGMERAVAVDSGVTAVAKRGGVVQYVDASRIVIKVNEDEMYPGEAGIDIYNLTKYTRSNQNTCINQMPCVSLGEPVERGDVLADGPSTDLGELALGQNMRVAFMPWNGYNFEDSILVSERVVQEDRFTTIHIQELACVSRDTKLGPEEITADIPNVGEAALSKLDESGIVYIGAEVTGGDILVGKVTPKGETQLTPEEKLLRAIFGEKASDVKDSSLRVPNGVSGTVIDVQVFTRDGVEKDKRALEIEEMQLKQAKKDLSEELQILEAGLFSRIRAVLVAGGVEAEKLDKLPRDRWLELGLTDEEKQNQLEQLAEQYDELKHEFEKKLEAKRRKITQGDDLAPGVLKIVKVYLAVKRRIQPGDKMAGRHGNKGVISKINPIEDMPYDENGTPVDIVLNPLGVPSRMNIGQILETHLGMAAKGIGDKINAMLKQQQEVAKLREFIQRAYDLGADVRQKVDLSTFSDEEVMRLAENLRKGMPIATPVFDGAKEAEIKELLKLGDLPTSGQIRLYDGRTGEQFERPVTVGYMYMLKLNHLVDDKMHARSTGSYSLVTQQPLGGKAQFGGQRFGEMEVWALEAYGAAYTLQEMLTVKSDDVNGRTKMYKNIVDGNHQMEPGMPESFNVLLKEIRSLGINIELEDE
# D1 mod – D1 dopamine receptor (human) allosteric modulation; 5.9% of 58,000 active; AID 641; HEK293 D1, CRE-luciferase, dopamine EC30 potentiation; actives deviate in either direction; B-score at 10 µM;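 active = luminescence count or its row- and column-corrected plate score outside the 99.7% band of the plate's sample wells, on either side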
# Starred values were filed as active, the others as inactive; . = no result given; ! = a repeat was not active. This is one part of a sample in which hits are shown more often than they occur.
SMILES,AP complement,HEK293 NFkB inh,hDAT+cocaine,Ec RNAP inh,D1 mod
c1ccc(CCNc2ncnc3nc[nH]c23)cc1,-2,5,0.24,4,-0.26
CCCn1c(=O)c2ccccc2n2c(SCC(=O)c3cc(C)n(CCOC)c3C)nnc12,12,-1,.,4,2.2*
Cc1ccc2c(c1)-c1cc(C)nn1C(c1sccc1C)N2 (stereo unspecified),-6,-3,-0.086,5,2.2
COC(=O)C1=C(NC(=O)c2ccc(C)cc2)CCS1,.,.,-0.029,.,.
COc1ccc(C(=O)Nc2cccc(C)c2)cc1,5,-30,0.91,7,-3.5*
Brc1ccc(-c2nnc3ccc(N4CCN(c5ccccc5)CC4)nn23)cc1,7,-3,-0.057,16,0.25
Cc1ccc(-c2nc(-c3cccnc3)no2)cc1,4,-32,-0.018,3,-4.9*
Oc1[nH]c2ccccc2c1/C=N/c1nccs1,6,-5,.,11,-0.4
Cc1ccc2c(c1)C(N1CCCC1=O)CC(c1ccco1)N2 (stereo unspecified),-3,-28,0.39,10,-4.4*
CCOC(=O)Cc1csc(NC(=O)c2ccc(Br)s2)n1,10,-2,2.7*,3,-0.07
O=C(CSc1nnc(CN2CCCCCC2=O)n1-c1ccccn1)NCC(F)(F)F,-2,19,-0.041,8,-3.3*
CCOC(=O)c1c(C)c(C(=O)NCCN2CCOCC2)c(C)n1CC,7,11,1.5,2,.
COc1cccc(N2C(=O)C(CC(=O)Nc3ccc(F)cc3)N(C3CCCCC3)C2=O)c1 (stereo unspecified),15,13,0.49,6,-0.0043
CCCCCCC(=O)Nc1c(O)c2ccccc2[nH]c1=O,13,-2,-0.86,7,-3.1*
COc1ccc(Cl)cc1NC(=O)CN(C)C1CCCCC1,.,.,-0.43,.,.
CCCc1nc(NCC2CCCO2)c2nnn(Cc3ccccc3)c2n1 (stereo unspecified),.,.,-1,.,.
COCc1cc(C)nc(OCC(=O)N/N=C\c2cc(C)n(-c3cccc(C(F)(F)F)c3)c2C)c1C#N,.,.,1.9,.,.
O=C1CC2(CCCC2)Oc2ccc(F)cc21,.,.,0.67,.,.
O=C(O)[C@@H]1CCCC[C@@H]1C(=O)N1CCc2ccccc2C1CN1C(=O)c2ccccc2C1=O (stereo partly specified),10,59*,0.0062,.,.
CC1CCCN(c2nc3c(c(=O)[nH]c(=O)n3C)n2CCSc2nc3ccccc3o2)C1 (stereo unspecified),10,9,0.25,7,.
CCCCN(C)C(=O)CSc1nc(NCc2ccc(OC)cc2)c2ccccc2n1,.,.,2.5*,.,.
Cc1ccc(C(=O)CSc2nnc(CNc3ccc(C)cc3C)o2)cc1,0,8,-0.16,3,0.25
Cc1nc(SCC(=O)Nc2ccc(N3CCOCC3)cc2)nc(C)c1C,.,.,0.23,.,.
CC1=CN2C(=NC(=O)CC2(C)C(=O)N(CC(=O)NC2CCCC2)c2ccccc2C)C=C1 (stereo unspecified),.,.,-1,.,.
OCC[C@H]1C[C@@H](O)[C@H](O)[C@@]2(CCCO2)O1,.,.,-1.7,.,.
SMILES,AP complement,HEK293 NFkB inh,hDAT+cocaine,Ec RNAP inh,D1 mod
COc1ccccc1/C=N/n1c(N)c(S(=O)(=O)c2cccs2)c2nc3ccccc3nc21,.,.,3.5*,.,.
CCn1c(CCNC(=O)c2ccc(OC)c(OC)c2)nc2ccccc21,0,6,0.83,8,-4.9*
CN(C)CCCN(C(=O)c1cccs1)c1nc(-c2ccccc2)cs1,8,9,1.4,13,-4.8*
COC(=O)c1ccccc1Nc1cc(C)nc2nc(C)nn12,16,4,.,3,0.42
CNC(=O)COC(=O)c1cc2c(C)nn(-c3ccc(F)cc3)c2s1,.,.,0.42,.,.
CCOC(=O)CSc1nnc(-c2ccco2)n1-c1ccccc1,7,16,-0.47,4,0.59
Cc1cc(C(=O)Nc2nc3c(s2)CCCC3)no1,8,-27,0.25,6,-3.8*
CCOC(=O)NC(=O)CSc1nc(C)cc(C(F)(F)F)c1C#N,33*,-2,1.3,9,-0.16
Cc1cc(C(=O)NCCN2CCN(c3cccc(Cl)c3)CC2)n(-c2ccccc2)n1,12,6,-0.19,10,-3.2*
COc1cc(C(CCN2CCOCC2)c2c(OC)cc(OC)c3c(C)cc(=O)oc23)cc(OC)c1OC (stereo unspecified),.,.,2.8*,.,.
CCNc1nc(N2CCOCC2)nc(N(c2ccccc2)c2ccccc2)n1,4,7,0.34,9,0.35
COc1cc2c(C(=O)NCc3ccc(C)o3)cn(CC(C)C)c(=O)c2cc1OC,18,5,0.25,4,-0.00059
COc1ccc(CCNC(=O)C2CCN(c3ccc(N4CCOCC4)nn3)CC2)c(OC)c1,.,.,0.55,.,.
CCOC(=O)c1ccccc1-c1csc(NS(=O)(=O)c2ccc(Cl)cc2)n1,.,.,-4.8*,.,.
Cc1ccc(CNC(=O)CSCC(=O)O)cc1,.,.,-0.11,.,.
CSc1nc(N)nc(SCC(=O)C23CC4CC(CC(C4)C2)C3)c1C#N,.,.,0.92,0,.
Clc1ccc2nsnc2c1NC1=NCCN1,.,.,-0.94,.,.
COc1ccc(-c2cc(C(F)(F)F)nc(N3CCOCC3)n2)cc1OC,2,13,0.46,2,.
CC(Oc1ccc(Cl)cc1Cl)c1nc(-c2ccccn2)no1 (stereo unspecified),14,.,0.013,-2,.
CCCc1cc(=O)[nH]c(Nc2ccc(O)cc2)n1,.,.,-0.046,.,.
CC1=C(C(=O)OCC2CCCO2)C(c2ccc(C)o2)C2=C(CC(c3ccc(F)cc3)CC2=O)N1 (stereo unspecified),15,-11,2.1,3,-3.1*
CCc1ccc(N/C(SC)=C(/C#N)C(N)=O)cc1,7,16,-0.31,6,0.42
CCOC(=O)C1CCCCN1Cc1cc(OC)ccc1OC (stereo unspecified),.,.,1,.,.
Cn1c(=O)[nH]c(=O)c2c1nc(N1CCN(c3ccccc3)CC1)n2CCSc1ncccn1,15,8,0.91,7,-4.2*
COc1cc2[nH]c(=O)n(CCCCCC(=O)N3CCN(c4ccccc4)CC3)c(=O)c2cc1OC,9,17,3.5*,3,.
SMILES,AP complement,HEK293 NFkB inh,hDAT+cocaine,Ec RNAP inh,D1 mod
CN1C(=O)/C(=C/c2cn(CC(=O)N3CCCCC3)c3ccccc23)c2ccccc21,.,.,3.8*,.,.
CCCCNC(=O)c1sc2ncnc(N3CCc4ccccc4C3)c2c1C,.,.,4.2*,.,.
Nc1nonc1-c1nc2ccccc2n1CC(=O)NC1CCCC1,10,20,0.078,4,.
O=C(c1cccc(N2C(=O)C3CC=CCC3C2=O)c1)N1CCN(c2ccccc2)CC1 (stereo unspecified),14,15,.,5,0.09
O=S(=O)(Nc1nc2ccccc2s1)c1ccc(Br)s1,17,13,-3.9*,4,-1.1
CCOC(=O)C1=C(C)NC(=O)NC1c1ccc(N(CC)CC)cc1 (stereo unspecified),-1,7,2,14,1.2
C/C=C/C(=O)Nc1cccc(C2=NOC3(C2)C[C@@H](C(N)=O)N(C(=O)/C(C)=C/C)C3)c1 (stereo partly specified),.,.,-1.2,.,.
CCOc1cc(C(=O)Nc2cc(C)ccn2)cc(OCC)c1OCC,2,6,3*,4,-1.5
CC(C)(C)OC(=O)N1CCC[C@H]1c1nnc(SCc2ccc(Cl)cc2Cl)o1,-2,20,-2.1*,8,-1.3
